# Experimental data pooled from the literature.
# Compare with care: the assays were run in different laboratories.
# CTSS: Cathepsin S (CTSS, Homo sapiens, UniProt P25774)
# DPP3: Dipeptidyl peptidase 3 (DPP3, Homo sapiens, UniProt Q9NY33)
# MAOA: Amine oxidase [flavin-containing] A (MAOA, Homo sapiens, UniProt P21397)
Structure (SMILES),target,effect on,mode,technique,concentration,inhibition [%]
CN(C)C(=O)COC(=O)Cc1ccc(OC(=O)c2ccc(NC(=N)N)cc2)cc1,CTSS,enzyme activity,inhibitor,,10 µM,3
C#Cc1n[nH]c2c(-c3cn([C@@H](C)c4ccccn4)c(=O)[nH]c3=O)cc(F)cc12,"Focal adhesion kinase 1 (PTK2, Homo sapiens, UniProt Q05397)",enzyme activity,inhibitor,,0.1 µM,4.5
Cc1ccc2nc(N3C(=O)C(O)=C(C(=O)OC(C)(C)C)C3c3ccc(-c4ccc(Cl)cc4)o3)sc2c1 (stereo not shown),"UDP-N-acetylglucosamine 1-carboxyvinyltransferase (murA, Escherichia coli K-12, UniProt P0A749)",enzyme activity,inhibitor,,20 µM,88
CC(C)C[C@H](NC(=O)[C@H]1O[C@@H]1C(=O)O)C(=O)NCCCCN=C(N)N,CTSS,enzyme activity,inhibitor,,5 nM,18
O=C(Nc1cccnn1)N1CCN([C@@H]2CCOc3cc(C(F)(F)F)ccc32)CC1,"Angiotensin-converting enzyme 2 (ACE2, Homo sapiens, UniProt Q9BYF1)",enzyme activity,inhibitor,,20 µM,3
O=C(NC[C@H](O)CO)[C@@H]1C[C@H](c2ccccc2)CCN1 (mixture of isomers),"Alpha-1A adrenergic receptor (ADRA1A, Homo sapiens, UniProt P35348)",ligand displacement,,radioligand,10 µM,-16.2
CCOC(=O)c1ccc(OC(=O)CCCCCNC(=N)N)cc1,DPP3,enzyme activity,inhibitor,,10 µM,4
Nc1ncnc2c1ncn2[C@@H]1O[C@H](CNS(=O)(=O)c2ccc3ccccc3c2)[C@@H](O)[C@H]1O,"Protein arginine N-methyltransferase 3 (PRMT3, Homo sapiens, UniProt O60678)",enzyme activity,inhibitor,,10 µM,-5
C[C@@H]1CCCN1CCCCOc1ccc2occc(=O)c2c1,MAOA,enzyme activity,inhibitor,fluorescence,10 µM,7
c1ccc(C(NCCNC(c2ccccc2)c2ccccc2)c2ccccc2)cc1,MAOA,cell-free assay,inhibitor,,10 µM,11
O=c1ccoc2ccc(OCCCCN3CCCCC3)cc12,MAOA,enzyme activity,inhibitor,fluorescence,10 µM,16
CCN(CC)CCCC[C@H](NC(=O)[C@H](CC(C)C)NC(=O)[C@H](C)NC(=O)[C@H](Cc1ccccc1)NC(=O)c1ccc(C(C)(C)C)cc1)C(=O)N[C@@H](CO)C(=O)OC,"Vasoactive intestinal polypeptide receptor 1 (VIPR1, Homo sapiens, UniProt P32241)",ligand displacement,,radioligand,10 µM,-9
COCc1c(-c2cc3cc(C)cc(OC)c3s2)c2c(N)ncnn2c1CN1CCNC(=O)C1,"Thromboxane-A synthase (TBXAS1, Homo sapiens, UniProt P24557)",enzyme activity,inhibitor,,10 µM,86
Cn1cc(-c2cccc(N3CCc4c(sc5c4CC(C)(C)C5)C3=O)c2CO)cc(Nc2ccncn2)c1=O,"Cyclin-dependent kinase 5, with p25 (CDK5, Homo sapiens, UniProt Q00535)",enzyme activity,inhibitor,,1 µM,2
N=C(N)c1ccc2cc(OC(=O)c3ccc(N=C(N)N)cc3)ccc2c1,DPP3,enzyme activity,inhibitor,,10 µM,3
COc1cc(Nc2ncc(F)c(Nc3ccc4c(n3)NC(=O)C(C)(C)O4)n2)cc(OC)c1OC,"Homeodomain-interacting protein kinase 3 (HIPK3, Homo sapiens, UniProt Q9H422)",binding,,competition with immobilised ligand,10 µM,64
